pIC50: −log10 of the molar value. The source made the active and inactive calls. No cut-off for these calls is given here.
How the values were obtained:
[1] = Half life in Sprague-Dawley rat at 1 mg/kg, iv; format: ADME, organism-based; parameters: dose 1 mg/kg, route intravenous; conditions: in vivo
Outline: (§1)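 Sprague-Dawley rats given a single 1 mg/kg bolus, intravenous or oral. Plasma PK parameters (AUC, dose-normalised AUC, half-life, clearance, Vss, Cmax, Tmax, oral bioavailability) derived from plasma levels.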

[2] = molecular target: Alpha-1B adrenergic receptor (Rattus norvegicus) (UniProt P15823); test: Inhibition of rat adrenergic alpha1B receptor at 10 uM by radioligand displacement assay
Outline: (§2)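 Single concentration of 10 μM, tested in duplicate as part of a contracted panel of 68 in vitro enzyme and receptor assays. The panel covers common adverse CNS, cardiovascular, pulmonary and genotoxic targets.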

[3] = molecular target: Beta-2 adrenergic receptor (Homo sapiens) (UniProt P07550); test: Inhibition of human beta2 adrenergic receptor at 10 uM by radioligand displacement assay
Outline: (§3)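 LeadProfilingScreen panel of 68 in vitro enzyme and receptor assays. Compound tested at 10 μM in duplicate.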

[4] = tested on: Superoxide dismutase [Cu-Zn] (Homo sapiens), P00441 [G94A]; test: Inhibition of SOD1 G93A mutant aggregation-induced cytotoxicity in human HeLa cells by cytotoxicity protection assay; format: cell-based
Plasma = test: Plasma protein binding in rat; format: ADME, cell-free
Rattus norvegicus [5] = species on record: Rattus norvegicus; test: Inhibition of rat kainate receptor glutamate binding site at 10 uM by radioligand displacement assay; outline: as §2
Cytochrome P450 3A4 [6] = molecular target: T1, Cytochrome P450 3A4 (Homo sapiens, UniProt P08684); test: Inhibition of CYP3A4 using midazolam as substrate; format: ADME
Outline: (§4)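 Reversible inhibition of CYP isozymes in human liver microsomes, each isozyme with a single probe substrate. CYP3A4 tested with both testosterone and midazolam. IC50 determined.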

[7] = Drug uptake in B6SJL mouse brain at 300 mg/kg after 4 hrs; format: ADME, organism-based; parameters: dose 300 mg/kg; conditions: read-out: Drug uptake
Outline: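 B6SJL mice given a 300 mg/kg intraperitoneal bolus. Blood and brain collected over 0–24 h, flash frozen in liquid nitrogen, stored at −80 °C. Analysed by mass spectrometry (ESI, MRM mode).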

[8] = Plasma concentration in B6SJL mouse at 300 mg/kg after 24 hrs by mass spectrometry; format: ADME, organism-based; parameters: dose 300 mg/kg
Outline: (§5)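 B6SJL mice were given a single 300 mg/kg intraperitoneal bolus. Blood and brain were collected at 0, 1, 3, 6, 12 and 24 h, flash-frozen in liquid nitrogen and stored at -80 °C. Samples were analyzed by mass spectrometry with ESI ionization in MRM mode.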

[9] = molecular target: Adenosine receptor A3 (Homo sapiens) (UniProt P0DMS8); test: Inhibition of human adenosine A3 receptor at 10 uM by radioligand displacement assay
Outline: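 Single concentration of 10 μM, tested in duplicate in a contract panel of 68 in vitro enzyme and receptor binding assays covering common adverse CNS, cardiovascular, pulmonary and genotoxic targets.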

Homo sapiens [10] = species on record: Homo sapiens; test: Inhibition of human nicotinic acetylcholine receptor at 10 uM by radioligand displacement assay; outline: as §2
Cytochrome P450 2D6 = Cytochrome P450 2D6 (Homo sapiens, UniProt P10635); test: Inhibition of CYP2D6; format: ADME; outline: as §4
Cytochrome P450 1A2 = Cytochrome P450 1A2 (Homo sapiens, UniProt P05177); test: Inhibition of CYP1A2; format: ADME; outline: as §4
[11] = molecular target: Androgen receptor (Rattus norvegicus) (UniProt P15207); test: Inhibition of rat testosterone receptor at 10 uM by radioligand displacement assay; outline: as §2
[12] = molecular target: Histamine H1 receptor (Homo sapiens) (UniProt P35367); test: Inhibition of human histamine H1 receptor at 10 uM by radioligand displacement assay; outline: as §2
[13] = molecular target: B2 bradykinin receptor (Homo sapiens) (UniProt P30411); test: Inhibition of human bradykinin B2 receptor at 10 uM by radioligand displacement assay; outline: as §3
[14] = Cmax in Sprague-Dawley rat at 1 mg/kg, po; format: ADME, organism-based; parameters: dose 1 mg/kg, route oral; conditions: in vivo; outline: as §1
hERG [15] = molecular target: T2, hERG (Homo sapiens, UniProt Q12809); test: Inhibition of human ERG expressed in human HEK293 cells at 10 uM by patch clamp assay; format: cell-based; conditions: HEK293 cells that express hERG
Outline: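 Cloned hERG potassium channels expressed in HEK293 cells. FASTPatch patch-clamp screen with test compound at 10 μM, two experiments. E-4031 used as positive control. Solubility at test concentration checked by TurboSol; value given as mean % hERG antagonism.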

hERG [16] = molecular target: T2, hERG; test: Inhibition of human ERG at 10 uM by radioligand displacement assay; outline: as §3
[17] = Plasma concentration in B6SJL mouse at 300 mg/kg after 12 hrs by mass spectrometry; format: ADME, organism-based; parameters: dose 300 mg/kg; outline: as §5
[18] = molecular target: Platelet-activating factor receptor (Homo sapiens) (UniProt P25105); test: Inhibition of platelet activating factor receptor at 10 uM by radioligand displacement assay; outline: as §2
[19] = molecular target: Glutamate NMDA receptor (Rattus norvegicus) (UniProt P35439+Q00959+Q00960+Q00961+Q62645+Q8VHN2+Q9R1M7); test: Inhibition of rat NMDA receptor glutamate and glycine binding site at 10 uM by radioligand displacement assay; format: protein-complex assay; outline: as §2
Mus musculus [20] = species on record: Mus musculus; test: Inhibition of mouse phorbol ester site of PKC at 10 uM by radioligand displacement assay; outline: as §2
[21] = Tmax in Sprague-Dawley rat at 1 mg/kg, po; format: ADME, organism-based; parameters: dose 1 mg/kg, route oral; conditions: in vivo
Outline: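 Sprague-Dawley rats received a single bolus of 1 mg/kg by i.v. or by oral route. Plasma PK parameters were derived from the plasma concentration profile.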

[22] = molecular target: D(1A) dopamine receptor (Homo sapiens) (UniProt P21728); test: Inhibition of human dopamine D1 receptor at 10 uM by radioligand displacement assay; outline: as §3
[23] = molecular target: Adenosine receptor A1 (Homo sapiens) (UniProt P30542); test: Inhibition of human adenosine A1 receptor at 10 uM by radioligand displacement assay; outline: as §3
[24] = molecular target: Alpha-2A adrenergic receptor (Homo sapiens) (UniProt P08913); test: Inhibition of human adrenergic alpha2A receptor at 10 uM by radioligand displacement assay; outline: as §3
[25] = molecular target: D(3) dopamine receptor (Homo sapiens) (UniProt P35462); test: Inhibition of human dopamine D3 receptor at 10 uM by radioligand displacement assay; outline: as §2
[26] = molecular target: Beta-1 adrenergic receptor (Homo sapiens) (UniProt P08588); test: Inhibition of human beta1 adrenergic receptor at 10 uM by radioligand displacement assay; outline: as §3
Cytochrome P450 3A4 [27] = molecular target: T1, Cytochrome P450 3A4; test: Inhibition of CYP3A4 using testosterone as substrate; format: ADME; outline: as §4
Rattus norvegicus [28] = species on record: Rattus norvegicus; test: Inhibition of rat thyroid hormone receptor at 10 uM by radioligand displacement assay; outline: as §2
Mus musculus [29] = test: Neuroprotective activity in SOD1 G93A mutant B6SJL mouse ALS model assessed as life extension at 20 mg/kg administered qd for 1 week relative to untreated control; format: functional
Homo sapiens [30] = species on record: Homo sapiens; test: Inhibition of human dopamine […] receptor at 10 uM by radioligand displacement assay; outline: as §2
[31] = molecular target: Alpha-1A adrenergic receptor (Rattus norvegicus) (UniProt P43140); test: Inhibition of rat adrenergic alpha1A receptor at 10 uM by radioligand displacement assay; outline: as §2
[32] = molecular target: Histamine H2 receptor (Homo sapiens) (UniProt P25021); test: Inhibition of human histamine H2 receptor at 10 uM by radioligand displacement assay; outline: as §2
[33] = molecular target: Cysteinyl leukotriene receptor 1 (Homo sapiens) (UniProt Q9Y271); test: Inhibition of human cysteinyl CysLT1 receptor at 10 uM by radioligand displacement assay; outline: as §3
[34] = molecular target: Muscarinic acetylcholine receptor M3 (Homo sapiens) (UniProt P20309); test: Inhibition of human muscarinic M3 receptor at 10 uM by radioligand displacement assay; outline: as §2

T1 sequence (P08684 whole entry): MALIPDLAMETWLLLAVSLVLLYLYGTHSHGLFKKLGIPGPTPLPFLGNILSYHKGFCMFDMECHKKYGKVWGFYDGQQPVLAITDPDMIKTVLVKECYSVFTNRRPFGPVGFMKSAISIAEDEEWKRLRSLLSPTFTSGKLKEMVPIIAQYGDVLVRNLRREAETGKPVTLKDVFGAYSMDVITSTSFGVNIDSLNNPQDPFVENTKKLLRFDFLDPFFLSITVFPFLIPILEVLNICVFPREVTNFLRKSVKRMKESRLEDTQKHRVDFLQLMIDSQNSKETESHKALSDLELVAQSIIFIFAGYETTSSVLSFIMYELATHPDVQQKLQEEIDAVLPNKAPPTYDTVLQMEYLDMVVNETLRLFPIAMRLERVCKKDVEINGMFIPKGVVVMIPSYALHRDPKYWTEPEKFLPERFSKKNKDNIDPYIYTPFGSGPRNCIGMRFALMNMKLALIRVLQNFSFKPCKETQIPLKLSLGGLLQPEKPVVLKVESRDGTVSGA
T2 sequence (Q12809 whole entry): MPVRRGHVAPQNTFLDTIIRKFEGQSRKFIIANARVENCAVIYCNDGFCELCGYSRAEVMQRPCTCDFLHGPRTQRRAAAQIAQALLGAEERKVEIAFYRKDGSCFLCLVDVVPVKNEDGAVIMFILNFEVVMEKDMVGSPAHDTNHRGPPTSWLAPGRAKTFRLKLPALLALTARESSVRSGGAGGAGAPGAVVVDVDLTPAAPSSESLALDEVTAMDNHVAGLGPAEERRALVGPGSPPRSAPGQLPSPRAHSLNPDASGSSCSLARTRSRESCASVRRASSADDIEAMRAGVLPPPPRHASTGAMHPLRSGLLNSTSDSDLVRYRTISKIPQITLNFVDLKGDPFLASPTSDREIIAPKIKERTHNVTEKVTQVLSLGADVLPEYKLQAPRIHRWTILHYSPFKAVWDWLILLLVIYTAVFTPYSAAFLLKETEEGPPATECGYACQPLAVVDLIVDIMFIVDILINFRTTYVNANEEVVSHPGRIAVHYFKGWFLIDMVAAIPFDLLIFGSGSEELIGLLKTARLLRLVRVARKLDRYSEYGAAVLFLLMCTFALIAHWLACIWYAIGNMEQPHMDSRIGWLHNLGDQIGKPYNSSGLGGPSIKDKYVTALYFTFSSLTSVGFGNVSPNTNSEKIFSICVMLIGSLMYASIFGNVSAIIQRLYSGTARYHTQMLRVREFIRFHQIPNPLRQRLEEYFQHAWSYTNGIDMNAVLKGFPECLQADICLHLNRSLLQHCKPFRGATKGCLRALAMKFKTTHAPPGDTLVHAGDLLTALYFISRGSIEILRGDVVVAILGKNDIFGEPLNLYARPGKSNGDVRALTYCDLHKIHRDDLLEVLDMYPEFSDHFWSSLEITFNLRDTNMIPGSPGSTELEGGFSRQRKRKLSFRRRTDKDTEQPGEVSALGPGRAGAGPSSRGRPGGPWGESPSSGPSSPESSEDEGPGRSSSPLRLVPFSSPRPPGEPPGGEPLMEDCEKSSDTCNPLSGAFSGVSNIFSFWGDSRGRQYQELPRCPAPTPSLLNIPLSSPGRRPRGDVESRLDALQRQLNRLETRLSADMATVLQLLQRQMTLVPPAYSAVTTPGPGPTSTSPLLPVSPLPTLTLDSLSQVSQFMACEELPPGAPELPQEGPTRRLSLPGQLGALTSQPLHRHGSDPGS
Chain of Alpha-1B adrenergic receptor (Rattus norvegicus) (P15823 whole entry): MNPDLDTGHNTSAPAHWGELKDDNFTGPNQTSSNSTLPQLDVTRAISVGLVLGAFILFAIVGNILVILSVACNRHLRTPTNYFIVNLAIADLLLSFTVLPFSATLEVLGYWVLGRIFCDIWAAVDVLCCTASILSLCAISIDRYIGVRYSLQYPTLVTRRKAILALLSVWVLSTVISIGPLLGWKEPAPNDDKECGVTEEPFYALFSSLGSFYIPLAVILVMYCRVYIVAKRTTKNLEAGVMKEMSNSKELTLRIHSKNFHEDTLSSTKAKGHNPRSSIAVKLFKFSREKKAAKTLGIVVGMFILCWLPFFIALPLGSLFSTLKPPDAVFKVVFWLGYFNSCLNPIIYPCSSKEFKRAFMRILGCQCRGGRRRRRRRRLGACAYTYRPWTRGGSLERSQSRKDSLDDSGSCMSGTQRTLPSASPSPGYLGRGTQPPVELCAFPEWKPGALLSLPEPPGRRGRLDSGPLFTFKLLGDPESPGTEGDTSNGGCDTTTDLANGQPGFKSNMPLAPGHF
Chain of D(3) dopamine receptor (Homo sapiens) (P35462 whole entry): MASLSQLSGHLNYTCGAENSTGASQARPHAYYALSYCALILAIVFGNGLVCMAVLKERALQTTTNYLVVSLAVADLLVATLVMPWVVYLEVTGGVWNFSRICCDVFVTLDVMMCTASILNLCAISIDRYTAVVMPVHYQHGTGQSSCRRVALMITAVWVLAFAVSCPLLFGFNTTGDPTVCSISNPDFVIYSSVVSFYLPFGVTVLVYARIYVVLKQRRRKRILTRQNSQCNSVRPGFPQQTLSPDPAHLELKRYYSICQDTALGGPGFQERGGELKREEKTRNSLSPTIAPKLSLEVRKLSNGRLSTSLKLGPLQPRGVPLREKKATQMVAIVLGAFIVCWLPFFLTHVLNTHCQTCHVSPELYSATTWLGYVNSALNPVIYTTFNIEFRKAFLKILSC
Chain of Adenosine receptor A3 (Homo sapiens) (P0DMS8 whole entry): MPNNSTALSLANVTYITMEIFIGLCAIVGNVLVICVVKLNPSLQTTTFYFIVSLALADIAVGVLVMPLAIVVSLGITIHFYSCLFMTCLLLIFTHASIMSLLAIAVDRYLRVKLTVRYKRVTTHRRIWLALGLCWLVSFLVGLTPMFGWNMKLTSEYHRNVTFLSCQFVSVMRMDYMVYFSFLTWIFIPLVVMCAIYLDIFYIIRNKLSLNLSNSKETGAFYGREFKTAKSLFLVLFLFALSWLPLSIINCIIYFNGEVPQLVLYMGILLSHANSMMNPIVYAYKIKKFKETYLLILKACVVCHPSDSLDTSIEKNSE
Chain of Superoxide dismutase [Cu-Zn] (Homo sapiens), P00441 [G94A] (P00441 whole entry G94A): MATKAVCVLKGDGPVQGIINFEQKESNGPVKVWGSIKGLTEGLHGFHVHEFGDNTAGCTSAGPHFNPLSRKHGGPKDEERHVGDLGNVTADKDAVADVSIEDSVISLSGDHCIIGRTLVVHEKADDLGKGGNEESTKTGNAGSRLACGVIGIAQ
Chain of Cysteinyl leukotriene receptor 1 (Homo sapiens) (Q9Y271 whole entry): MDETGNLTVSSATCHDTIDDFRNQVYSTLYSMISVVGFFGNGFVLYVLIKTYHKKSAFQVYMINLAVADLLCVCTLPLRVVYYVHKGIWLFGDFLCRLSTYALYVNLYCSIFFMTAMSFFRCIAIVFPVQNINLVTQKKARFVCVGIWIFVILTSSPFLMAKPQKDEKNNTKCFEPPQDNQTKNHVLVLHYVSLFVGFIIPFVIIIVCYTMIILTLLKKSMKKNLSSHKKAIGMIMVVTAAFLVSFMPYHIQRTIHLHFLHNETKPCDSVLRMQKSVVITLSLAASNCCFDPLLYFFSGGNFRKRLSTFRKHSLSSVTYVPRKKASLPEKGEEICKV
Chain of Beta-2 adrenergic receptor (Homo sapiens) (P07550 whole entry, looked up): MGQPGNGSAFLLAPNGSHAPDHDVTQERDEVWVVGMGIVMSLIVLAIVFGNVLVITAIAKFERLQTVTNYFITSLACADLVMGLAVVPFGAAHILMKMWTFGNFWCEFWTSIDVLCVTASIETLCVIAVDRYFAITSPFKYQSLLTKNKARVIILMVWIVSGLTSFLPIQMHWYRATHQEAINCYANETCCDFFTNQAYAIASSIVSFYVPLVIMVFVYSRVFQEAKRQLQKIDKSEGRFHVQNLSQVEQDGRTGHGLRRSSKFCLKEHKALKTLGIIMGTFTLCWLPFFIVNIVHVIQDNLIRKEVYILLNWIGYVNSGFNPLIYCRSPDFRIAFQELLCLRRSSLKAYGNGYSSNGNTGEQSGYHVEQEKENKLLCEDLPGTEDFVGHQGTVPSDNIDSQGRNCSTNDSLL
Chain of Beta-1 adrenergic receptor (Homo sapiens) (P08588 whole entry, looked up): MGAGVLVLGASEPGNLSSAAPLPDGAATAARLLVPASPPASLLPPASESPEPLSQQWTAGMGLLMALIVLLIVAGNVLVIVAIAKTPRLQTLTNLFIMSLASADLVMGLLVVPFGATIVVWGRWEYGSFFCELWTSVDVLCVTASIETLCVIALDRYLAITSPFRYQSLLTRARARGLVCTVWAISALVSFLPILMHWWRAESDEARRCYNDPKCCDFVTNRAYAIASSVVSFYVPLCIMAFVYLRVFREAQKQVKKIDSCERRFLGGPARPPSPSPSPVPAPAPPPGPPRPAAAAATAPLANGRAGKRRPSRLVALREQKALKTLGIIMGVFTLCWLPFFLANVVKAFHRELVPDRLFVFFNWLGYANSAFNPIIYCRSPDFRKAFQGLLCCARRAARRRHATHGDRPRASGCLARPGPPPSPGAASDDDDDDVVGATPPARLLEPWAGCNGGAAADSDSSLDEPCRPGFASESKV
Chain of Adenosine receptor A1 (Homo sapiens) (P30542 whole entry): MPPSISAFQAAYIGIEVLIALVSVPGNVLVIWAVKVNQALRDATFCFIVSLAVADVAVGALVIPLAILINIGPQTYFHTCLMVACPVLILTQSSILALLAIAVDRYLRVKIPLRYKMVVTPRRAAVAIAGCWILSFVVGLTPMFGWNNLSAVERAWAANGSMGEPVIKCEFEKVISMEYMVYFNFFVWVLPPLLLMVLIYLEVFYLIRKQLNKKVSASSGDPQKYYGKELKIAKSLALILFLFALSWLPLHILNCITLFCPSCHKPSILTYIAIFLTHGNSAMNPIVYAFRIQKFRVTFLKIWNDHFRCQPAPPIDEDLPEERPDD
Chain of Platelet-activating factor receptor (Homo sapiens) (P25105 whole entry): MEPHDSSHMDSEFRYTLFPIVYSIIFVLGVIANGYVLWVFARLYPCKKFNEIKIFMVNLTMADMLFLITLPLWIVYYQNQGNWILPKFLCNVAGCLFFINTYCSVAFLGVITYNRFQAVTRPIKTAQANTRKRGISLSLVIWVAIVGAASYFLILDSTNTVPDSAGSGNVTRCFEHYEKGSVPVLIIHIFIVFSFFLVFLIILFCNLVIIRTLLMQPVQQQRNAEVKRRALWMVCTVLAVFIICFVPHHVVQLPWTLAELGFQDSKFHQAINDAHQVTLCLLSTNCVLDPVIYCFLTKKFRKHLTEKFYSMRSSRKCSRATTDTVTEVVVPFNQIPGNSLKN

SMILES: O=c1cc(COc2cc(Cl)cc(Cl)c2)[nH][nH]1
- half-life [1]: 2.1 h
- inhibition [2]: 0%
- inhibition [3]: -2%
- inhibition [4]: Active
- PPB (Plasma): 98%
- inhibition (Rattus norvegicus [5]): 24%
- pIC50 (Cytochrome P450 3A4 [6]): < 4.30
- concentration at 4 h [7]: 194 µM
- concentration at 24 h [8]: 6.5 µM
- inhibition [9]: 6%
- inhibition (Homo sapiens [10]): 7%
- pIC50 (Cytochrome P450 2D6): < 4.30
- pIC50 (Cytochrome P450 1A2): < 4.30
- inhibition [11]: 3%
- inhibition [12]: 1%
- inhibition [13]: -10%
- Cmax [14]: 39 ng/mL
- inhibition at 10 µM (hERG [15]): 0.6%
- inhibition at 10 µM (hERG [16]): -7%
- concentration at 12 h [17]: 248 µM
- inhibition [18]: -1%
- inhibition [19]: 5%
- inhibition (Mus musculus [20]): 1%
- Tmax [21]: 0.25 h
- inhibition [22]: 3%
- inhibition [23]: 15%
- inhibition [24]: 8%
- inhibition [25]: -4%
- inhibition [26]: 1%
- pIC50 (Cytochrome P450 3A4 [27]): < 4.30
- inhibition (Rattus norvegicus [28]): 10%
- Activity (Mus musculus [29]): 13.3%
- inhibition (Homo sapiens [30]): 14%
- inhibition [31]: -2%
- inhibition [32]: 3%
- inhibition [33]: 0%
- inhibition [34]: -4%

From ChEMBL document CHEMBL2163259, “ADME-guided design and synthesis of aryloxanyl pyrazolone derivatives to block mutant superoxide dismutase 1 (SOD1) cytotoxicity and protein aggregation: potential application for the treatment of amyotrophic lateral sclerosis” (J Med Chem, 2012)
